Screening data from PubChem.
NR2E3 ag-1: activates human photoreceptor nuclear receptor NR2E3; Q9Y5X4; GST-NR2E3/biotin-RetCOR TR-FRET, 1536-well; inhibition of corepressor binding, % at 4.78 µM; hit rate 0.12% among 320,000; AID 2300;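 active = percent inhibition above the cutoff of mean plus 3 SD of all tested compounds, set per screening campaign, cut at about 20% in these data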;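 also: 0% = DMSO wells and 100% = biotin wells as full block of FRET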
Target sequence (Q9Y5X4 whole entry, looked up): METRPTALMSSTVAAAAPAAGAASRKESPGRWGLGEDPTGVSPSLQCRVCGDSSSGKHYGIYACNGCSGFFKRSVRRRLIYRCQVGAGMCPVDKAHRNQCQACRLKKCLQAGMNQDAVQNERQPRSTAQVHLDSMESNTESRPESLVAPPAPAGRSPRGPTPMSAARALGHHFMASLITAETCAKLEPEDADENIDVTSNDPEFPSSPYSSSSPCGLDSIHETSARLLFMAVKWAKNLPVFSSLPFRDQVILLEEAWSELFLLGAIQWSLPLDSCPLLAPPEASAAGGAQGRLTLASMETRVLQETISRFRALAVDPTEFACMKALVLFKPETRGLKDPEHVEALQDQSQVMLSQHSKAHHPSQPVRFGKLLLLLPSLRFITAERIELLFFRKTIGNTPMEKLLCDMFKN
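Material: NR2E3–RetCOR corepressor complex | Quantity: 1.35 nM GST-tagged NR2E3 final | Schedule: 5 h at 4 °C | Replication: Singlicate compound wells | Reagent: RetCOR corepressor, biotinylated, 7 nM | Controls: Biotin wells as high control, 0.6% DMSO wells as low control | Signal: TR-FRET, Eu(K)-anti-GST donor, streptavidin-D2 acceptor, ex 340, em 617/671 nm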
NR2E3 ag-2: agonists of human NR2E3 nuclear receptor; Q9Y5X4; CHO-S Gal4-NCOR/VP16-NR2E3 two-hybrid, luciferase; inhibition of corepressor binding, % at 3.98 µM; hit rate 0.35% among 360,000; AID 602229;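 active = inhibition above the mean of all tested compounds plus 3 SD, cut at about 70% in these data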;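 also: 0% = DMSO with NR2E3 transfected cells and 100% = cells lacking NR2E3 construct; higher means lower luciferase signal from less NR2E3 corepressor binding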
NadD inh: blocks S. aureus nicotinate mononucleotide adenylyltransferase; hit rate 0.78% among 360,000; AID 602399; purified NadD enzyme, colorimetric absorbance read-out; inhibition, % at 20 µM; in the data active = inhibition above about 26%
bovine MsrA act: activates bovine MsrA enzyme. purified bovine MsrA, absorbance read-out. hit rate 0.3% among 360,000. activation, % at 10.6 µM; in the data active = activation above about 7.5%;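 also: 0% = vehicle and 100% = reference activator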
GalR3 antagonist: human GalR3 antagonism; inhibition, % at 3 µM; HEK293 GalR3-CNG cAMP membrane potential fluorescence; galR3 body fused to GalR1 C-terminus; O60755; hit rate 0.44% among 360,000;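 active = inhibition above the screen-wide average plus 3 SD, cut at about 13% in these data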;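 also: forskolin and galanin both at EC90 stimulate the cells; cAMP rise reported by CNG channel membrane potential dye signal; 0% = forskolin plus galanin with DMSO and 100% = forskolin alone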
MsrA inh: bovine MsrA inhibition | purified bovine MsrA, absorbance read-out | hit rate 0.75% among 360,000 | inhibition, % at 15.5 µM | AID 651718;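 also: 0% = vehicle wells with enzyme and 100% = reference inhibitor wells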
MsrA conf: confirmation of bovine MsrA inhibitors; purified bovine MsrA, absorbance read-out; hit rate 41% among 2,300; inhibition, % at 15.5 µM; shares compounds with MsrA inh;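 also: coupled to thioredoxin reductase with NADPH and selenocystamine and DMSO as substrate; 0% = vehicle only and 100% = full effect of reference inhibitor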
Numbers without * were called inactive. This is a sample that favours compounds with a hit; in the whole collection about 2.5% have one here. Rule as the data show it, unless noted: active = inhibition above about 4.5%; inactive = the rest.

How did O=C(Nc1nc(-c2nc3ccccc3s2)cs1)c1ccc(S(=O)(=O)N2CCOCC2)cc1 do in these assays?
NR2E3 ag-1: 2; NR2E3 ag-2: 5; NadD inh: 27; bovine MsrA act: -8; GalR3 antagonist: -6; MsrA inh: 5.0*; MsrA conf: 1

How did COc1cccc(N2CCN(S(=O)(=O)c3ccc(-c4cnc(C5CC5)o4)cc3)CC2)c1 do in these assays?
NR2E3 ag-1: 0; NR2E3 ag-2: -13; NadD inh: 1; bovine MsrA act: -3; GalR3 antagonist: -1; MsrA inh: 3

Results for C#CCOCCOCCOCCNc1nc(N2CCN(C(=O)CCCCCCCCCCNC(=O)[C@H]([C@@H](C)CC)n3cc(CCCCN=C(N)N)nn3)CC2)nc(N2CCN(C(=O)CCCCCCCCCCNC(=O)[C@H]([C@@H](C)CC)n3cc(CCCCN=C(N)N)nn3)CC2)n1 ?
NR2E3 ag-1: 1

Results for CN(C)c1ccc(/C=N/NC(=O)C(=O)N2CCCCCC2)cc1 ?
NR2E3 ag-1: -2; NR2E3 ag-2: -33; NadD inh: -1; bovine MsrA act: -4; GalR3 antagonist: -8; MsrA inh: 4.7*; MsrA conf: 5.9*

Results for COc1ccc2ccc(OCC(=O)N3c4ccccc4NC(=O)CC3C)cc2c1 (stereo not given) ?
NR2E3 ag-1: 2; NR2E3 ag-2: -12; NadD inh: -1; bovine MsrA act: 0; GalR3 antagonist: -1; MsrA inh: -1

How did N#C/C(=C(/O)CSc1ccccc1C(=O)O)c1nc2ccccc2s1 do in these assays?
NR2E3 ag-1: 1; NR2E3 ag-2: -32; NadD inh: -3; bovine MsrA act: -5; GalR3 antagonist: -5; MsrA inh: 7.1*; MsrA conf: 7.1*

Results for Cn1c(/C(C#N)=C/Nc2ccccn2)nc2ccccc21 ?
NR2E3 ag-1: -1; NR2E3 ag-2: -8; NadD inh: 5; bovine MsrA act: -8; GalR3 antagonist: -3; MsrA inh: 6.8*; MsrA conf: 3

How did O=C(Nc1ccc(O)cc1)/C(=C/c1ccco1)NC(=O)c1ccccc1 do in these assays?
NR2E3 ag-1: 0; NR2E3 ag-2: -4; NadD inh: -4; bovine MsrA act: -4; GalR3 antagonist: -5; MsrA inh: 4

How did CCN(CC(=O)Nc1ccc2c(c1)OCCO2)C(=O)C(C)Oc1ccc(F)cc1 (stereo not given) do in these assays?
NR2E3 ag-2: -12; NadD inh: 2; bovine MsrA act: -4; GalR3 antagonist: 0; MsrA inh: 1

What do the screens show for `O=C(N/C(=C\c1ccc(Br)cc1)c1nc2ccccc2[nH]1)c1ccco1`?
NR2E3 ag-1: -2; NR2E3 ag-2: -9; NadD inh: 0; bovine MsrA act: -14; GalR3 antagonist: -4; MsrA inh: 6.5*; MsrA conf: 4

What do the screens show for `NS(=O)(=O)c1ccc(CNC(=O)C2CCCCC2)cc1`?
NR2E3 ag-1: 6; NR2E3 ag-2: 12; NadD inh: -8; bovine MsrA act: -4; GalR3 antagonist: 4; MsrA inh: -1

How did O=Cc1cn(-c2ccccc2)nc1-c1ccc2c(c1)OCCO2 do in these assays?
NR2E3 ag-1: 3; NR2E3 ag-2: -88; NadD inh: -11; bovine MsrA act: -2; GalR3 antagonist: -7; MsrA inh: 17*; MsrA conf: 12*

Results for CC(CC(=O)c1ccccc1)=NCCCN=C(C)CC(=O)c1ccccc1 ?
NR2E3 ag-2: -4; NadD inh: -5; bovine MsrA act: -4; GalR3 antagonist: 0; MsrA inh: 5.2*; MsrA conf: 4

What do the screens show for `CN(C)C1=NC(=O)/C(=C\c2ccccc2)S1`?
NR2E3 ag-1: 4; NR2E3 ag-2: -19; NadD inh: -1; bovine MsrA act: -2; GalR3 antagonist: -2; MsrA inh: 6.5*; MsrA conf: 3

How did Cc1ccc(S(=O)(=O)/N=C2/C=C(Sc3ncn[nH]3)C(=O)c3ccccc32)c(C)c1 do in these assays?
NR2E3 ag-1: 4

What do the screens show for `COC(=O)c1ccccc1NC1=C/C(=N\S(=O)(=O)c2cccs2)c2ccccc2C1=O`?
NR2E3 ag-1: 7; NR2E3 ag-2: 11; NadD inh: 6; bovine MsrA act: 0; GalR3 antagonist: -4; MsrA inh: 0

Results for CN(C)c1ccc(NC2=C(Cl)C(=O)c3ccccc3C2=O)cc1 ?
NR2E3 ag-1: -12; NR2E3 ag-2: -78; NadD inh: -3; bovine MsrA act: -1; GalR3 antagonist: -6; MsrA inh: 8.2*; MsrA conf: 3

Results for CNc1oc(/C=C/c2ccccc2)nc1C#N ?
NR2E3 ag-1: 2; NR2E3 ag-2: -82; NadD inh: 0; bovine MsrA act: -5; GalR3 antagonist: 0; MsrA inh: 4.8*; MsrA conf: 4.6*

How did CC(=O)NCC(=O)NC1CCCc2c1cnn2-c1ccc(C(C)(C)C)cc1 (stereo not given) do in these assays?
NR2E3 ag-1: 0; NR2E3 ag-2: 12; NadD inh: 1; bovine MsrA act: -1; GalR3 antagonist: -11; MsrA inh: -1

What do the screens show for `COCc1nnc(NC(=O)c2sc3ccccc3c2Cl)s1`?
NR2E3 ag-1: 7; NR2E3 ag-2: -87; NadD inh: -5; bovine MsrA act: -4; GalR3 antagonist: -5; MsrA inh: 5.0*; MsrA conf: 3

Results for COCCn1c(=NC(=O)c2ccc3c(c2)OCCO3)sc2cc(S(N)(=O)=O)ccc21 ?
NR2E3 ag-1: 2; NR2E3 ag-2: 8; NadD inh: 5; bovine MsrA act: -15; GalR3 antagonist: -5; MsrA inh: 6.2*; MsrA conf: 3

How did CCCS(=O)(=O)c1c(S(=O)(=O)CCC)c2c(N)cccn2c1C(=O)c1ccccc1 do in these assays?
NR2E3 ag-1: 3; NR2E3 ag-2: 19; NadD inh: -1; bovine MsrA act: -7; GalR3 antagonist: -6; MsrA inh: 0

Results for O=[N+]([O-])c1ccc(N2CCN(S(=O)(=O)c3ccccc3)CC2)cc1NCc1cccnc1 ?
NR2E3 ag-1: -2; NR2E3 ag-2: -8; NadD inh: 11; bovine MsrA act: -7; GalR3 antagonist: -3; MsrA inh: 9.1*; MsrA conf: 2

What do the screens show for `COc1ccc(/C=N/NC(=O)CCSc2nc3ccccc3s2)cc1OC`?
NR2E3 ag-1: 3; NR2E3 ag-2: -12; NadD inh: -1; bovine MsrA act: -12; GalR3 antagonist: 1; MsrA inh: 2

What do the screens show for `CC(Sc1nc(-c2ccccc2)cc(C(F)(F)F)n1)C(=O)NCc1ccco1` (stereo not given)?
NR2E3 ag-1: -2; NR2E3 ag-2: -21; NadD inh: 6; bovine MsrA act: -4; GalR3 antagonist: -4; MsrA inh: 0

What do the screens show for `Cc1onc(-c2ccccc2Cl)c1C(=O)Nc1nnc(-c2ccc(F)cc2)s1`?
NR2E3 ag-1: 5; NR2E3 ag-2: 9; NadD inh: 0; bovine MsrA act: -8; MsrA inh: 2

What do the screens show for `Oc1ccc(/C=N\Nc2cc(N3CCOCC3)nc(N3CCOCC3)n2)c(O)c1`?
NR2E3 ag-1: -4; NR2E3 ag-2: 15; NadD inh: 7; bovine MsrA act: -6; GalR3 antagonist: -3; MsrA inh: 5.3*; MsrA conf: 4
